Most compounds without a hit are left out; they make up all but 2% or so of the library.
HGIII-sPLA2 inh: Blocks human group III sPLA2 activity; inhibition, % at 12.2 µM; AID 743126; 370,000 compounds, 0.56% hits; QFRET BODIPY PC-A2 liposome hydrolysis, fluorescence; Q9NZ20;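 active = inhibition above mean plus 3 SD of compounds lying within the high and low control bounds, cut at about 19% in these data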;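 note: 0% = median of test compound wells and 100% = no enzyme DMSO wells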
SR-BI DiI inh: mouse SR-BI HDL lipid transfer inhibition; ldlA[mSR-BI] CHO cells, DiI-HDL uptake fluorescence, 3 h; inhibition, % at 12.5 µM; 320,000 compounds, 0.96% hits;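 active = mean replicate inhibition of at least 70% and a set share of replicates each scoring 70 or more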;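 note: 0% = median of neutral control wells and 100% = median of positive control wells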
Target sequence (Q61009 whole entry, looked up): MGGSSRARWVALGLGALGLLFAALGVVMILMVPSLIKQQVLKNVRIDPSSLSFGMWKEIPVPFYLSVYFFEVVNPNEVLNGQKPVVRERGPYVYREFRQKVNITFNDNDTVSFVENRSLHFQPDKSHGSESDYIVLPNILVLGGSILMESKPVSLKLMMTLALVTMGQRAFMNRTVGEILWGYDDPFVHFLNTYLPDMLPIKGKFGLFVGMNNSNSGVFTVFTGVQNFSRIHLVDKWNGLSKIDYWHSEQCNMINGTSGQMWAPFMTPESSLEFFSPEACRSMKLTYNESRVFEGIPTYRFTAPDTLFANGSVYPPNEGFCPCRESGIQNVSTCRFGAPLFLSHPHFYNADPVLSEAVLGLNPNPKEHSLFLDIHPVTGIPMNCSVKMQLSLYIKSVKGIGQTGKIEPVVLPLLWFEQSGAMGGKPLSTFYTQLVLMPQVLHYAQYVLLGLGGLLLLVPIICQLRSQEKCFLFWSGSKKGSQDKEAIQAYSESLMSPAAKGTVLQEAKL
XiGFP reactiv: X-chromosome reactivation activator; XiGFP mouse fibroblasts, % GFP-positive cells imaging, 3 d; cells co-treated with 5-aza-dC sensitizer; scaled so ellipticine positive control = 100%; activation, % at 7.58 µM; 360,000 compounds, 0.055% hits; AID 743238;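 active = mean normalized replicate activation at least 10% and every replicate at or above 10%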;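 note: 0% = median of on-plate neutral control wells and 100% = ellipticine 6 µM median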
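Material: SV40-immortalized XiGFP fibroblast cells, line 68-5-11 | Buffer or medium: DMEM containing 5-aza-dC | Dosing: One concentration, pinned | Times: 3 d treatment, 15 min room-temperature fixation | Controls: Ellipticine 6 µM positive control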
SR-BI uptake up: SR-BI HDL lipid transfer activation; activation, % at 12.5 µM; CHO ldlA[mSR-BI] cells, DiI-HDL uptake fluorescence, 3 h; 100 = double the neutral-control signal; 320,000 compounds, 0.096% hits;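 active = mean replicate activation of at least 60% and every replicate at or above 60%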;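 note: 0% = median plate neutral-control signal and 100% = twice that signal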
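Material – SR-BI-overexpressing, LDLR-lacking CHO cells · Medium – BSA-supplemented, HEPES-buffered Ham's F12, pH 7.4 · Doses – single concentration · Times – compound with DiI-HDL co-incubation, 3 h at 37 °C · Measured by – bottom-read fluorescence, 550/595 nm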
NSD2 HMT inh: blocks human histone methyltransferase NSD2; inhibition, % at 12.5 µM; NSD2 peptide methylation, AlphaScreen, 120 min; 310,000 compounds, 0.54% hits; in the data active = inhibition above about 50%
ARNT-TACC3 inh: disrupts binding between human ARNT and TACC3. AlphaScreen His-ARNT PAS-B/GST-TACC3 binding, luminescence; TACC3 fragment carries E629A point mutation. 390,000 compounds, 0.66% hits. inhibition, % at 9.99 µM;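 active = mean inhibition of replicates at least 50% and at least half of replicates each reaching 50%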;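 note: 0% = complete ARNT plus TACC3 wells and 100% = ARNT alone without TACC3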
* marks the source's active call; other numbers are inactive results; · = no result shown.

SMILES	HGIII-sPLA2 inh	SR-BI DiI inh	XiGFP reactiv	SR-BI uptake up	NSD2 HMT inh	ARNT-TACC3 inh
C[C@@H]1CN([C@H](C)CO)C(=O)c2cccc(NC(=O)c3cnccn3)c2O[C@H]1CN(C)Cc1ccc(Cl)c(Cl)c1	·	·	0.1	·	·	·
O=c1oc2ccccc2n1CCn1c2ccccc2c2nc3ccccc3nc21	-6.0	14.8	·	-14.8	-0.7	-3.0
Cc1ccc(OCCn2cc(/C=C(\C#N)C(=O)NCC3CCCO3)c3ccccc32)cc1 (centres undefined)	-26.8	53.9	0.3	-53.9	-0.7	-0.5
CCc1cc2cc3c(cc2nc1SCC(=O)Nc1cc(C)on1)OCO3	0.8	4.9	·	-4.9	3.1	-0.4
CC(=O)OC[C@H]1O[C@@H](Sc2cccc3cccnc23)[C@H](OC(C)=O)[C@@H](OC(C)=O)[C@H]1OC(C)=O	-4.0	-4.4	-0.1	4.4	-1.4	63.5*
COc1cccc(NC(=O)C2CCC2)c1	9.1	9.4	0.3	-9.4	·	-1.6
CO[C@@H]1CN(C)C(=O)c2ccc(NC(=O)c3ccno3)cc2OC[C@H](C)NC[C@@H]1C	·	·	0.3	·	·	-2.4
Cc1ccc(C(=O)c2cc([N+](=O)[O-])ccc2N2CCOCC2)c(C)c1	-4.9	81.0*	·	-81.0	2.8	-9.7
Nc1ccc(Br)c2cccnc12	15.3	-3.5	0.0	3.5	99.0*	48.6*
CCCCSC1(SCCCC)N=C(N)C2(C#N)C(c3ccccc3)NC(C)=CC12C#N (centres undefined)	5.3	15.3	·	-15.3	-0.1	56.0*
Cc1cc(C)cc(N(C(=O)c2csnn2)C(C(=O)NC2CCCCC2)c2cccnc2)c1 (centres undefined)	0.3	·	0.0	·	-11.3	·
Cc1cc(Br)ccc1-n1[nH]c(C)c(C=Nc2cccc3nsnc23)c1=O	-1.4	77.1*	0.0	-77.1	-2.8	11.4
O=C(Nc1nnc(C2=COCCO2)o1)c1cccc(F)c1	0.8	-9.9	0.0	9.9	22.1	39.5
COc1ccc(C(=O)Nc2cc3c4c(c2)C(C)C(=O)N4CCC3)cc1OC (centres undefined)	-4.0	78.6*	0.1	-78.6	2.0	0.4
COC1=C(Nc2ccc(O)cc2)C(=O)c2ccccc2C1=O	-3.1	7.2	-0.1	-7.2	46.2	35.3
O=C(N/N=C/c1cc(O)ccc1Br)c1cccnc1	-5.6	77.0*	0.1	-77.0	0.5	85.3*
Cc1cc(SCC(=O)N/N=C/c2ccc(O)c(O)c2O)c(C)cc1Br	31.6*	27.4	·	-27.4	·	-3.1
O=C1C(C=NCc2ccccn2)=C(O)c2ccccc21	-6.0	-11.2	·	11.2	·	65.7*
CCCOc1ccc(C(=O)Nc2ccccc2[N+](=O)[O-])cc1	2.9	-18.7	·	18.7	-4.0	-3.2
CCC(=O)Nc1ccc(OC)cc1OC	7.1	-4.6	·	4.6	-1.0	0.4
CCOC(=O)N1CCC(NC(=O)c2ccc3c(c2)N(C)C(=O)/C(=C/c2cccc(OC)c2)S3)CC1	-1.5	74.9*	0.0	-74.9	0.2	-1.6
CCN1CCc2c(sc(NC(=O)c3ccc(S(=O)(=O)N(CC)c4ccccc4)cc3)c2C(N)=O)C1	-7.9	4.4	72.8*	-4.4	7.0	0.8
CN(CC(=O)Nc1ccc(Cl)c(Cl)c1)C(=O)C1CCCC1	-1.9	-66.7	-0.1	66.7*	-1.9	·
Cc1ccc(COc2ccc(/C=N/NC(=O)c3nnn(-c4nonc4N)c3COc3ccc(F)cc3)cc2)cc1	-2.1	71.0*	0.5	-71.0	-1.7	4.5
Cc1cc(/C=N/NC(N)=S)c(O)c(/C=N/NC(N)=S)c1	-305.9	·	0.8	·	2.0	66.4*
CCOC(=O)[C@H]1[C@H]2COc3cc(OC)ccc3[C@@H]2N2C(=O)c3ccc(F)cc3NC(=O)[C@@]12C	14.7	14.9	0.0	-14.9	·	-22.1
Cc1ccc(C)c(Nc2cc(C)nc3ncnn23)c1	2.0	-192.1	0.3	192.1*	1.4	-7.9
COc1ccc(/C=C2\Sc3ccc(C(=O)NCCCN4CCCC4)cc3N(C)C2=O)cc1OC	-3.1	77.8*	0.0	-77.8	16.7	22.4

High-throughput results (PubChem)
